For orientation: IC50 means the concentration that gives 50% inhibition. One may read the pKi as the Ki on a negative log10 scale, so that one unit is a factor of ten.

Consider seven compounds from ChEMBL document CHEMBL5104154, “Thiamine analogues as inhibitors of pyruvate dehydrogenase and discovery of a thiamine analogue with non-thiamine related antiplasmodial activity” (RSC Med Chem, 2022).

Data set [1] is described as follows: Cytotoxicity against human HFF cells assessed as inhibition of cell proliferation incubated for 96 hrs by SYBR-based fluorescence assay. Format: toxicity. The method in brief:
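Human foreskin fibroblasts exposed to compounds up to the highest concentration that solubility allowed.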

Data set [2] concerns Plasmodium falciparum. Description: Antiplasmodial activity against chloroquine-sensitive Plasmodium falciparum 3D7 overexpressing GFP-tagged plasmodium falciparum TPK assessed as inhibition of parasite proliferation in presence of 2.97 uM thiamine by SYBR-based fluorescence assay. Format: functional, organism-based.
Data set [3] can be described thus: Selectivity index, ratio of IC50 for cytotoxicity against human HFF cells to IC50 for antiplasmodial activity against chloroquine-sensitive Plasmodium falciparum 3D7. Format: toxicity, cell-based. As to conditions: read-out: Ratio IC50.
The subject of data set [4] is Plasmodium falciparum. Description: Antiplasmodial activity against chloroquine-sensitive Plasmodium falciparum 3D7 assessed as inhibition of parasite proliferation in presence of 2.2 to 220 uM folic acid by SYBR-based fluorescence assay. Format: functional, organism-based.
Another data set addresses T1, Pyruvate decarboxylase (Zymomonas mobilis subsp. mobilis, UniProt P06672).
T1 sequence (P06672 whole entry): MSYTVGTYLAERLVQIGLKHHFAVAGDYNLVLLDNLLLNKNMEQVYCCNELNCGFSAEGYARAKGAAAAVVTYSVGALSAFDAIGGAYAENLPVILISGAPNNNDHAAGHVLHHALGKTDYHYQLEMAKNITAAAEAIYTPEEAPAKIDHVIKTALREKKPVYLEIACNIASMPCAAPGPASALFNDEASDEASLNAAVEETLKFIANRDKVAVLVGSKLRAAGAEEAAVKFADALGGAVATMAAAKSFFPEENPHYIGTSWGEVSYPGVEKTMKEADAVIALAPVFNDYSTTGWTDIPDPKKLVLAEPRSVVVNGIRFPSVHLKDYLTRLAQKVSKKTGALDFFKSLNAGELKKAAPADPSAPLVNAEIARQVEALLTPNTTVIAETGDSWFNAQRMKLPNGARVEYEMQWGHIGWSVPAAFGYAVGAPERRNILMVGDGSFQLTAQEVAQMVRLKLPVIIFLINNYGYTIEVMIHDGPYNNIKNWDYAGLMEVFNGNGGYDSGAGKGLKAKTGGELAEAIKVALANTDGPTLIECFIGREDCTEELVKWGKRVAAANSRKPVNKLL
Description: Inhibition of Zymomonas mobilis pyruvate decarboxylase incubated for 3 mins using pyruvate as substrate in presence of TPP by spectrophotometric analysis.

pKi: −log10 of the molar value. The source made the active and inactive calls. The calls are words filed in the database; no cut-off is given here. Bounds are passed on as bounds.

For `Cc1ncc(Cn2cc(CCOC(=O)c3ccccc3)nn2)c(N)n1`, the 50% inhibitory concentration (IC50) at 96 h in data set [1] was > 200 µM.
For the compound `Cc1ncc(Cn2cc(CCO)nn2)c(NCc2ccc(Br)cc2)n1`, the IC50 at 96 h in data set [1] stood at 98 µM.
`Cc1ncc(C[n+]2csc(CCO)c2C)c(O)n1`: the result in the data set on Plasmodium falciparum [2] was Active.
Consider `Cc1ncc(Cn2cc(CCOC(=O)c3cccc(Cl)c3)nn2)c(N)n1`, for which the selectivity ratio in data set [3] is > 3.2. The IC50 at 96 h in data set [1] was > 200 µM.
For the compound `COc1ncnc(NS(=O)(=O)c2ccc(N)cc2)c1OC`, the outcome in the data set on Plasmodium falciparum [4] was Active.
Consider `Cc1ncc(Cn2cc(CCOP(=O)(O)OP(=O)(O)O)nn2)c(N)n1`, for which the pKi on Pyruvate decarboxylase was 10.52.
Take `Cc1ncc(Cn2cc(CCO)nn2)c(N)n1`: the pKi at Pyruvate decarboxylase is 3.52.
